Measured values from ChEMBL document CHEMBL1144123, “Activity of triterpenoid glycosides from the root bark of Mussaenda macrophylla against two oral pathogens” (1999).
In brackets after ≈: the same amount, converted by molar mass. Activity calls are given as the source filed them. The calls are words filed in the database; no cut-off is given here.

Columns and labels:
[1] = test system: Porphyromonas gingivalis; test: Antibacterial activity against Porphyromonas gingivalis after 48 hrs by microtiter plate method; assay type: functional
Method in brief: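 Broth microdilution in trypticase soy broth-yeast extract with 0.05% cysteine hydrochloride, menadione (0.02 μg/mL), hemin (5 μg/mL) and 0.02% potassium nitrate. Inoculum 5 × 10^5 CFU/mL; serially diluted test agent, triplicates per concentration. Incubated anaerobically (10% H₂, 5% CO₂, 85% N₂), 37 °C, 48 h. Turbidity read at 650 nm; MIC = lowest concentration keeping absorbance <0.05.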

[2] = test system: Streptococcus mutans; test: Antibacterial activity against Streptococcus mutans after 48 hrs by microtiter plate method; assay type: functional
Method in brief: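 Brain-heart infusion broth, inoculum 5 × 10^6 CFU/mL, serial dilutions of test agent in triplicate per concentration, 37 °C for 48 h. Controls were inoculated medium without test agent; blanks were uninoculated medium. Growth read spectrophotometrically at 650 nm; MIC taken as minimum concentration limiting turbidity to <0.05 absorbance.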

MIC [1]	MIC [2]	Structure (SMILES)	Activity [1]
78 µg/mL (≈ 161 µM)	> 1250 µg/mL	CC(=O)O[C@H]1CC[C@]2(C)[C@H]3CC=C4[C@@H]5CC(C)(C)CC[C@]5(C)CC[C@@]4(C)[C@]3(C)C[C@@H](O)[C@H]2C1(C)C	–
78 µg/mL (≈ 94.1 µM)	> 1250 µg/mL	C[C@@H]1O[C@@H](OC(=O)[C@]23CCC(C)(C)C[C@H]2C2=CC[C@@H]4[C@@]5(C)C[C@H](O)[C@H](O[C@@H]6O[C@H](CO)[C@@H](O)[C@H](O)[C@H]6O)[C@@](C)(CO)[C@@H]5[C@H](O)C[C@@]4(C)[C@]2(C)C[C@H]3O)[C@H](O)[C@H](O)[C@H]1O	–
–	–	O=c1c(O)c(-c2ccc(O)cc2)oc2cc(O)cc(O)c12	Active
0.312 µg/mL (≈ 0.617 µM)	0.312 µg/mL (≈ 0.617 µM)	N=C(NCCCCCCNC(=N)NC(=N)Nc1ccc(Cl)cc1)NC(=N)Nc1ccc(Cl)cc1 [CHLORHEXIDINE]	–
39 µg/mL (≈ 78.2 µM)	> 1250 µg/mL	CC(=O)O[C@H]1CC[C@]2(C)[C@H]3CC=C4[C@@H]5CC(C)(C)CC[C@]5(C(=O)O)CC[C@@]4(C)[C@]3(C)CC[C@H]2C1(C)C [ACETYL OLEANOLIC ACID]	–
312 µg/mL (≈ 468 µM)	> 1250 µg/mL	CC1(C)CC[C@]2(C(=O)O[C@@H]3O[C@H](CO)[C@@H](O)[C@H](O)[C@H]3O)[C@H](O)C[C@]3(C)C(=CC[C@@H]4[C@@]5(C)C[C@H](O)[C@H](O)C(C)(C)[C@@H]5[C@H](O)C[C@]43C)[C@@H]2C1	–
312 µg/mL (≈ 384 µM)	> 1250 µg/mL	C[C@@H]1O[C@@H](OC(=O)[C@]23CCC(C)(C)C[C@H]2C2=CC[C@@H]4[C@@]5(C)C[C@H](O)[C@H](O[C@@H]6O[C@H](CO)[C@@H](O)[C@H](O)[C@H]6O)C(C)(C)[C@@H]5[C@H](O)C[C@@]4(C)[C@]2(C)C[C@H]3O)[C@H](O)[C@H](O)[C@H]1O	–
–	–	COc1cc(O)c2c(=O)c(O)c(-c3ccc(O)cc3)oc2c1	Active
156 µg/mL (≈ 125 µM)	> 1250 µg/mL	C/C(=C\C=C\[C@@H](C)[C@H]1CC[C@@]2(C)[C@@H]3CC[C@H]4C(C)(C)[C@@H](O[C@H]5O[C@@H](CO)[C@H](O)[C@@H](O[C@@H]6O[C@H](CO)[C@@H](O)[C@H](O)[C@H]6O)[C@@H]5O[C@@H]5O[C@H](CO[C@H]6O[C@@H](CO)[C@H](O)[C@@H](O)[C@@H]6O)[C@@H](O)[C@H](O)[C@H]5O[C@@H]5O[C@@H](C)[C@H](O)[C@@H](O)[C@H]5O)CC[C@@]45C[C@@]35CC[C@]12C)C(=O)O	–
–	–	O=c1c(O)c(-c2cc(O)c(O)c(O)c2)oc2cc(O)cc(O)c12	Active
625 µg/mL (≈ 1370 µM)	–	CC1(C)CC[C@]2(C(=O)O)CC[C@]3(C)C(=CC[C@@H]4[C@@]5(C)CC[C@H](O)C(C)(C)[C@@H]5CC[C@]43C)[C@@H]2C1 [OLEANOLIC_ACID]	–
